Measurements taken from ChEMBL document CHEMBL4673255, “Acylated 1H-1,2,4-Triazol-5-amines Targeting Human Coagulation Factor XIIa and Thrombin: Conventional and Microscale Synthesis, Anticoagulant Properties, and Mechanism of Action” (J Med Chem, 2020).
pIC50: −log10 of the molar value.

What was measured:
[1] = tested on: Plasma; test: (§1) Anticoagulant activity in human platelet-rich plasma assessed as reduction in TF-induced thrombin generation by measuring endogenous thrombin potential at 100 uM preincubated for 15 mins followed by TF addition by Z-Gly-Gly-Arg-AMC substrate based calibrated automated thrombography (reference value: 1203 +/- 44 AU.min/L); format: functional; settings: 0.25 h
Procedure, shortened: (§2)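 Tissue-factor-triggered homogeneous thrombin generation followed by fluorogenic substrate cleavage. Read-outs: clotting time (T1/2), peak amplitude (Amax, AU/L), time to peak (Tmax) and ETP (AU·min/L). DMSO and buffer served as controls. n = 3, mean ± SD.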

[2] = tested on: Plasma; test: as §1, with “Tmax of clotting time” for “endogenous thrombin potential”, “8.1” for “1203”, “0.6 min)” for “44 AU.min/L)”; format: functional, cell-free; procedure, shortened: as §2
[3] = tested on: Plasma; test: Anticoagulant activity in human platelet-rich plasma assessed as reduction in TF-induced thrombin generation by measuring half life of clotting time at 100 uM preincubated for 15 mins followed by TF addition by Z-Gly-Gly-Arg-AMC substrate based calibrated automated thrombography (Rvb= 3 +/- 0.5 min); format: functional, cell-free; procedure, shortened: as §2
[4] = tested on: Plasma; test: as §1, with “amplitude of” for “endogenous”, “peak” for “potential”, “63” for “1203”, “3.7 AU/L)” for “44 AU.min/L)”; format: functional; settings: 0.25 h; procedure, shortened: as §2
[5] = tested on: Blood; test: Anticoagulant activity in human blood assessed as concentration required to double the activated partial thromboplastin time incubated for 1 min followed by aPTT reagent based assay; format: functional
Procedure, shortened: (§3)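 Compounds were tested at 300 µM, and the increase was expressed relative to DMSO. The doubling concentration (EC2×) is the concentration prolonging aPTT twofold. At least triplicate, mean ± SD.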

[6] = tested on: HepG2; test: Cytotoxicity against human HepG2 cells assessed as reduction in cell viability at 100 uM incubated for 48 hrs by alamar blue assay relative to control; format: cell-based; settings: hepg2, 48 h
[7] = target: T1, Coagulation factor XII (Homo sapiens) (UniProt P00748); test: Inhibition of human coagulation factor XIIA in presence of Boc-Gln-Gly-Arg-AMC as fluorogenic substrate at 1 uM measured at 1 min interval for 1 hr by fluorometric assay relative to control
T1 sequence (whole entry): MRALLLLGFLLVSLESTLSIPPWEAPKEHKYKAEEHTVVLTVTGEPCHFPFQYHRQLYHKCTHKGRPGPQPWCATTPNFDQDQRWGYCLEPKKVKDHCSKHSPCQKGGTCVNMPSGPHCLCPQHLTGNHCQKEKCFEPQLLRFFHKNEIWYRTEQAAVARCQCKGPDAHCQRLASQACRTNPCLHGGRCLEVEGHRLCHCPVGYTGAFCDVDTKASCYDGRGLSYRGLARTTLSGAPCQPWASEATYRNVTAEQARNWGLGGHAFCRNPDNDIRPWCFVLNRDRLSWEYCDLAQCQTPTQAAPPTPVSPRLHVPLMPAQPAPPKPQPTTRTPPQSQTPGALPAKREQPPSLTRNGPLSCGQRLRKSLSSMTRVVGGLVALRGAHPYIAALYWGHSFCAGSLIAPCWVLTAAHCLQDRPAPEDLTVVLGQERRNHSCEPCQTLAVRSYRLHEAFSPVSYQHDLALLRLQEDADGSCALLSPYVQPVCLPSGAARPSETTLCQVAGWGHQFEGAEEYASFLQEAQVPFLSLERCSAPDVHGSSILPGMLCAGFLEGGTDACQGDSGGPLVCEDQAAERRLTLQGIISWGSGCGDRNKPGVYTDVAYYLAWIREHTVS
Procedure, shortened: (§4)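 Screening of crude microscale amide-coupling products. Conversion was measured by 1H NMR and product content normalised to 76 µmol/L in DMSO, then tested at 1 µM and 100 nM in the fluorogenic FXIIa or thrombin assay. A 0-conversion reaction served as blank. Percent inhibition is from triplicates.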

[8] = target: Urokinase-type plasminogen activator (Homo sapiens, UniProt P00749); test: Inhibition of human uPA using Tos-Gly-Pro-Arg-AMC as fluorogenic substrate measured at 1 min interval for 1 hr by fluorometric assay
[9] = target: Plasminogen (Homo sapiens, UniProt P00747); test: Inhibition of human plasmin using Mes-dArg-Phe-Arg-AMC as fluorogenic substrate measured at 1 min interval for 1 hr by fluorometric assay
Sequence of Plasminogen (P00747 97-580 limits assumed): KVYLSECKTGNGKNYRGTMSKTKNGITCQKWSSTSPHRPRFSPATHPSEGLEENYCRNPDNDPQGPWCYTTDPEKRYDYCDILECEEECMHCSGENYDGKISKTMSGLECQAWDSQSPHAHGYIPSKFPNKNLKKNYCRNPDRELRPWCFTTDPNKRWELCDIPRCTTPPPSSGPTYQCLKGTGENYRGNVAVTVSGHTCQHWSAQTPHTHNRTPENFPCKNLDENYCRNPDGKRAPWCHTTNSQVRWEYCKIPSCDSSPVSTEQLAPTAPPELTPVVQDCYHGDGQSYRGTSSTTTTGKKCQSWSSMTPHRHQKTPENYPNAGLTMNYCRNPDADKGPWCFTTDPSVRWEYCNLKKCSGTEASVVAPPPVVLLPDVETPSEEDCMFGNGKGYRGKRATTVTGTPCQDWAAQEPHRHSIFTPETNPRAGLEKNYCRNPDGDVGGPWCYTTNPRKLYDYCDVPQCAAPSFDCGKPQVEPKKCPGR
Sequence of Plasminogen (P00747 581-810 limits assumed): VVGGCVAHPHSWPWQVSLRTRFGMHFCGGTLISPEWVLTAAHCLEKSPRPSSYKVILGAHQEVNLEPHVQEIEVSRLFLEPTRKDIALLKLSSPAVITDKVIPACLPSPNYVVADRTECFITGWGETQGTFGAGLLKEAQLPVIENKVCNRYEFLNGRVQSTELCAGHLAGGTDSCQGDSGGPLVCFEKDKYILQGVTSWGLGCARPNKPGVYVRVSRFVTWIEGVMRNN

[10] = target: Plasma kallikrein (Homo sapiens, UniProt P03952); test: Inhibition of human kallikrein using Mes-dArg-Pro-Arg-AMC as fluorogenic substrate measured at 1 min interval for 1 hr by fluorometric assay
Sequence of Plasma kallikrein (P03952 20-390 limits assumed): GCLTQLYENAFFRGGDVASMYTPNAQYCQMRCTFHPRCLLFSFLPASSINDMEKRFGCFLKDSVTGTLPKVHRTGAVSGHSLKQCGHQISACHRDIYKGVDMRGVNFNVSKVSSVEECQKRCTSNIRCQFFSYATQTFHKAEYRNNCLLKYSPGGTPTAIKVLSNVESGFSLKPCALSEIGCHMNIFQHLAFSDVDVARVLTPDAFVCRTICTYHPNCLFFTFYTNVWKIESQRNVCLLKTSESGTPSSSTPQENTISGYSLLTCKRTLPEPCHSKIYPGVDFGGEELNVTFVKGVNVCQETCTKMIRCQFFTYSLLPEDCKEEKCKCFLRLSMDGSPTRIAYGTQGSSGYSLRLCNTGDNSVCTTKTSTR
Sequence of Plasma kallikrein (P03952 391-638 limits assumed): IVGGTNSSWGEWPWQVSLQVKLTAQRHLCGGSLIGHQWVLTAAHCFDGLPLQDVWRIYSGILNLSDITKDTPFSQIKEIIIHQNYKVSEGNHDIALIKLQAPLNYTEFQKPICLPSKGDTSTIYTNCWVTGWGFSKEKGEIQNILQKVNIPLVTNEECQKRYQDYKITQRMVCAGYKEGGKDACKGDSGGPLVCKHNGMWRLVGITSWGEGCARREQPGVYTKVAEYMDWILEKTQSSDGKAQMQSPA

[11] = target: T2, Fatty-acid amide hydrolase 1 (Rattus norvegicus, UniProt P97612); test: Inhibition of FAAH in rat brain membrane using N-(2-hydroxyethyl)-4-pyren-1-ylbutanamide as substrate measured after 60 mins by reverse-phase HPLC-based fluorescence assay; format: cell membranes
T2 sequence (P97612 whole entry): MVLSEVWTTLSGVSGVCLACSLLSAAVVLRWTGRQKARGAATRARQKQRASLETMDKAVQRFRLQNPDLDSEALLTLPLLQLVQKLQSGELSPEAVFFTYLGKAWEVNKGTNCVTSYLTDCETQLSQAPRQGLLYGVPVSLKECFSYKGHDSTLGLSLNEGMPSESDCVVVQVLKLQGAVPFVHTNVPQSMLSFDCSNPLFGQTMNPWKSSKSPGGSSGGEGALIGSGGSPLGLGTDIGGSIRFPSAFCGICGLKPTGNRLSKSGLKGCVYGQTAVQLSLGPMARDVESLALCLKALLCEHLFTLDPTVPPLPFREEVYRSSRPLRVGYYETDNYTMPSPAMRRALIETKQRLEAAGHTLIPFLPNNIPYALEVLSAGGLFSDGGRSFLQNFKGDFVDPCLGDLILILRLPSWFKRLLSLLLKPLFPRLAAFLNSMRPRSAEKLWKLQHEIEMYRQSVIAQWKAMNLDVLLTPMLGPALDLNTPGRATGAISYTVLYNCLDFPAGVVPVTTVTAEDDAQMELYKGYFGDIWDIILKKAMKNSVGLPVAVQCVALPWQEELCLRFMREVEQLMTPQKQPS

[12] = target: T1, Coagulation factor XII (Homo sapiens); test: Inhibition of human coagulation factor XIIA using Boc-Gln-Gly-Arg-AMC as fluorogenic substrate at 100 nM measured at 1 min interval for 1 hr by fluorometric assay relative to control; procedure, shortened: as §4
[13] = tested on: Blood; test: Anticoagulant activity in human blood assessed as increase in activated partial thromboplastin time at 300 uM incubated for 1 min by aPTT reagent based assay relative to control; format: functional; procedure, shortened: as §3
[14] = tested on: Blood; test: Effect on blood coagulation in human blood assessed as increase in prothrombin time at 300 uM incubated for 3 mins followed by CaCl2 addition by PT reagent based assay relative to control; format: ADME, tissue-based; settings: 0.05 h
Procedure, shortened: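 Clotting was started with PT reagent already containing CaCl2, prewarmed to 37 °C, and clotting time was recorded. Increase is given relative to DMSO; at least triplicate, mean ± SD.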

[15] = Inhibition of porcine trypsin using Z-Gly-Gly-Arg-AMC as fluorogenic substrate measured at 1 min interval for 1 hr by fluorometric assay; design: species or system Sus scrofa
[16] = target: T3, Coagulation factor XII (Homo sapiens, UniProt P00748); test: Inhibition of human coagulation factor XIIA using Boc-Gln-Gly-Arg-AMC as fluorogenic substrate measured at 1 min interval for 1 hr by fluorometric assay
T3 sequence (P00748 whole entry): T1 sequence (whole entry)

Row | SMILES | Activity [1] [AU.min/L] | Tmax [2] [min] | T1/2 [3] [min] | Activity [4] [AU/L] | 2aPTT [5] [µM] | Activity [6] [%] | inhibition [7] [%] | pIC50 [8] | pIC50 [9] | pIC50 [10] | pIC50 [11] | inhibition [12] [%] | Activity [13] [%] | Activity [14] [%] | pIC50 [15] | pIC50 [16]
1 | Nc1nc(-c2ccccn2)nn1C(=O)c1ccc2ccccc2c1 | 2160 | 8 | 2.3 | 175.5 | 107 | 25 | 77 | 5.17 | < 5.30 | < 5.30 | < 5.30 | 19 | 212 | 575 | < 5.30 | 6.86
2 | Nc1nc(-c2ccccn2)nn1C(=O)c1cccc2ccccc12 | 738 | 7 | 2.7 | 53.3 | 236 | 8 | 98 | < 5.30 | < 5.30 | < 5.30 | < 5.30 | 77 | 176 | 14 | < 5.30 | 7.54
